Experimental data reported in ChEMBL document CHEMBL3112482, “Nonclassical antifolates, part 5. Benzodiazepine analogs as a new class of DHFR inhibitors: synthesis, antitumor testing and molecular modeling study” (Eur J Med Chem, 2014).

Columns and labels:
[1] = Growth inhibition of human OVCAR5 cells at 10 uM after 48 hrs; assay type: functional; settings: OVCAR-5, 48 h, read-out: GI
Procedure, shortened: (§1)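 Single-dose primary screen in the NCI 60 human tumour cell line panel, run at the NCI facility. The panel covers nine subpanels: leukaemia, non-small cell lung, colon, CNS, melanoma, ovarian, renal, prostate and breast. Read-out was percent growth of treated cells, shown as a mean graph and reported as percent growth inhibition.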

[2] = Growth inhibition of human UACC257 cells at 10 uM after 48 hrs; assay type: functional; settings: UACC-257, 48 h, read-out: GI
Procedure, shortened: (§2)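 NCI 60-cell-line disease-oriented human tumor panel, single-dose primary screen at 10 µM. Data given as mean-graph percent growth of treated cells, reported as percent growth inhibition (GI %).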

K562 = test: Growth inhibition of human K562 cells at 10 uM after 48 hrs; assay type: functional; settings: K562, 48 h, read-out: GI; procedure, shortened: as §1
[3] = Cytotoxicity against human leukemia cells at 10 uM after 48 hrs; assay type: functional; settings: Leukemia cell
[4] = Cytotoxicity against human prostate cancer cells at 10 uM after 48 hrs; assay type: functional; settings: Cancer cell lines
[5] = Growth inhibition of human HOP92 cells at 10 uM after 48 hrs; assay type: functional; settings: HOP-92, 48 h, read-out: GI; procedure, shortened: as §1
[6] = Cytotoxicity against human melanoma cells at 10 uM after 48 hrs; assay type: functional; settings: Melanoma cell; procedure, shortened: as §1
A549 = test: Growth inhibition of human A549 cells at 10 uM after 48 hrs; assay type: functional; settings: A549, 48 h, read-out: GI; procedure, shortened: as §1
A498 = test: Growth inhibition of human A498 cells at 10 uM after 48 hrs; assay type: functional; settings: A498, 48 h, read-out: GI; procedure, shortened: as §1
[7] = Growth inhibition of human UO31 cells at 10 uM after 48 hrs; assay type: functional; settings: UO-31, 48 h, read-out: GI; procedure, shortened: as §2
PC-3 = test: Growth inhibition of human PC3 cells at 10 uM after 48 hrs; assay type: functional; settings: PC-3, 48 h, read-out: GI; procedure, shortened: as §1
CAKI-1 = test: Growth inhibition of human CAKI-1 cells at 10 uM after 48 hrs; assay type: functional; settings: CAKI-1, 48 h, read-out: GI; procedure, shortened: as §1
[8] = Cytotoxicity against human renal cancer cells at 10 uM after 48 hrs; assay type: functional; settings: Cancer cell lines
IGROV-1 = test: Growth inhibition of human IGROV1 cells at 10 uM after 48 hrs; assay type: functional; settings: IGROV-1, 48 h, read-out: GI; procedure, shortened: as §1
SK-MEL-5 = test: Growth inhibition of human SK-MEL-5 cells at 10 uM after 48 hrs; assay type: functional; settings: SK-MEL-5, 48 h, read-out: GI; procedure, shortened: as §2
NCI-H322M = test: Growth inhibition of human NCI-H322M cells at 10 uM after 48 hrs; assay type: functional; settings: read-out: GI; procedure, shortened: as §1
MDA-MB-435 = test: Growth inhibition of human MDA-MB-435 cells at 10 uM after 48 hrs; assay type: functional; settings: MDA-MB-435, 48 h, read-out: GI; procedure, shortened: as §1
SF-268 = test: Growth inhibition of human SF268 cells at 10 uM after 48 hrs; assay type: functional; settings: SF-268, 48 h, read-out: GI; procedure, shortened: as §2
[9] = Cytotoxicity against human CNS cancer cells at 10 uM after 48 hrs; assay type: functional; settings: Cancer cell lines
[10] = Cytotoxicity against human colon cancer cells at 10 uM after 48 hrs; assay type: functional; settings: Cancer cell lines; procedure, shortened: as §1
[11] = Growth inhibition of human SF539 cells at 10 uM after 48 hrs; assay type: functional; settings: SF-539, 48 h, read-out: GI; procedure, shortened: as §2
Dihydrofolate reductase = target: T1, Dihydrofolate reductase (Bos taurus, UniProt P00376); test: Inhibition of bovine liver DHFR measured for every 1 min of 10 mins
T1 sequence (P00376 whole entry): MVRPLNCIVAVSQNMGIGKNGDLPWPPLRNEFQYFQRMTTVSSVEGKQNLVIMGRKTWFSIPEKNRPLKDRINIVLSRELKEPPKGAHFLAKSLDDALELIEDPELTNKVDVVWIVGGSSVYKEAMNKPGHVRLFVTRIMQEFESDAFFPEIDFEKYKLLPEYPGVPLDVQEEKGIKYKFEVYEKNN

NCI-H23 = test: Growth inhibition of human NCI-H23 cells at 10 uM after 48 hrs; assay type: functional; settings: NCI-H23, 48 h, read-out: GI; procedure, shortened: as §1
[12] = Cytotoxicity against human breast cancer cells at 10 uM after 48 hrs; assay type: functional; settings: Cancer cell lines; procedure, shortened: as §1
OVCAR-8 = test: Growth inhibition of human OVCAR8 cells at 10 uM after 48 hrs; assay type: functional; settings: OVCAR-8, 48 h, read-out: GI; procedure, shortened: as §1
U-251 = test: Growth inhibition of human U251 cells at 10 uM after 48 hrs; assay type: functional; settings: U-251, 48 h, read-out: GI; procedure, shortened: as §2
[13] = Growth inhibition of human OVCAR4 cells at 10 uM after 48 hrs; assay type: functional; settings: OVCAR-4, 48 h, read-out: GI; procedure, shortened: as §1
DU-145 = test: Growth inhibition of human DU145 cells at 10 uM after 48 hrs; assay type: functional; settings: DU-145, 48 h, read-out: GI; procedure, shortened: as §1
SF-295 = test: Growth inhibition of human SF295 cells at 10 uM after 48 hrs; assay type: functional; settings: SF-295, 48 h, read-out: GI; procedure, shortened: as §2
NCI-H460 = test: Growth inhibition of human NCI-H460 cells at 10 uM after 48 hrs; assay type: functional; settings: NCI-H460, 48 h, read-out: GI; procedure, shortened: as §1
SK-MEL-28 = test: Growth inhibition of human SK-MEL-28 cells at 10 uM after 48 hrs; assay type: functional; settings: SK-MEL-28, 48 h, read-out: GI; procedure, shortened: as §2
TK-10 = test: Growth inhibition of human TK10 cells at 10 uM after 48 hrs; assay type: functional; settings: TK-10, 48 h, read-out: GI; procedure, shortened: as §2
MCF7 = test: Growth inhibition of human MCF7 cells at 10 uM after 48 hrs; assay type: functional; settings: MCF7, 48 h, read-out: GI; procedure, shortened: as §1
ACHN = test: Growth inhibition of human ACHN cells at 10 uM after 48 hrs; assay type: functional; settings: read-out: GI; procedure, shortened: as §1
[14] = Growth inhibition of human NCI-ADR-RES cells at 10 uM after 48 hrs; assay type: functional; settings: read-out: GI; procedure, shortened: as §1
[15] = Cytotoxicity against human non-small cell lung cancer cells at 10 uM after 48 hrs; assay type: functional; settings: Cancer cell lines; procedure, shortened: as §1
KM12 = test: Growth inhibition of human KM12 cells at 10 uM after 48 hrs; assay type: functional; settings: KM12, 48 h, read-out: GI; procedure, shortened: as §1
[16] = Growth inhibition of human Hs 578T cells at 10 uM after 48 hrs; assay type: functional; settings: read-out: GI; procedure, shortened: as §1
T47D = test: Growth inhibition of human T47D cells at 10 uM after 48 hrs; assay type: functional; settings: read-out: GI; procedure, shortened: as §2
786-0 = test: Growth inhibition of human 786-0 cells at 10 uM after 48 hrs; assay type: functional; settings: 786-0, 48 h, read-out: GI; procedure, shortened: as §1
OVCAR-3 = test: Growth inhibition of human OVCAR3 cells at 10 uM after 48 hrs; assay type: functional; settings: OVCAR-3, 48 h, read-out: GI; procedure, shortened: as §1
SN12C = test: Growth inhibition of human SN12C cells at 10 uM after 48 hrs; assay type: functional; settings: read-out: GI; procedure, shortened: as §2
SNB-75 = test: Growth inhibition of human SNB75 cells at 10 uM after 48 hrs; assay type: functional; settings: SNB-75, 48 h, read-out: GI; procedure, shortened: as §2
MDA-MB-231 = test: Growth inhibition of human MDA-MB-231 cells at 10 uM after 48 hrs; assay type: functional; settings: MDA-MB-231, 48 h, read-out: GI; procedure, shortened: as §1
HOP-62 = test: Growth inhibition of human HOP62 cells at 10 uM after 48 hrs; assay type: functional; settings: HOP-62, 48 h, read-out: GI; procedure, shortened: as §1
UACC-62 = test: Growth inhibition of human UACC62 cells at 10 uM after 48 hrs; assay type: functional; settings: UACC-62, 48 h, read-out: GI; procedure, shortened: as §2
[17] = Growth inhibition of human EKVX cells at 10 uM after 48 hrs; assay type: functional; settings: read-out: GI; procedure, shortened: as §1
SK-MEL-2 = test: Growth inhibition of human SK-MEL-2 cells at 10 uM after 48 hrs; assay type: functional; settings: SK-MEL-2, 48 h, read-out: GI; procedure, shortened: as §2
SK-OV-3 = test: Growth inhibition of human SKOV3 cells at 10 uM after 48 hrs; assay type: functional; settings: SK-OV-3, 48 h, read-out: GI; procedure, shortened: as §2
SNB-19 = test: Growth inhibition of human SNB19 cells at 10 uM after 48 hrs; assay type: functional; settings: SNB-19, 48 h, read-out: GI; procedure, shortened: as §2
SR = test: Growth inhibition of human SR cells at 10 uM after 48 hrs; assay type: functional; settings: read-out: GI; procedure, shortened: as §2
[18] = read-out: LC50 (the source's name)

SMILES: COc1ccc(/C=C2\CCCc3c2nc(C)nc3-c2ccc(OC)c(OC)c2)cc1OC
- inhibition of growth at 10 µM [1]: 95.3%
- inhibition of growth at 10 µM [2]: 79.8%
- inhibition of growth at 10 µM (K562): 94.1%
- GI50 [3]: 6.8 µM
- LC50 [3]: > 100 µM
- TGI [3]: 92.7 µM
- GI50 [4]: 26.9 µM
- LC50 [4]: > 100 µM
- TGI [4]: > 100 µM
- inhibition of growth at 10 µM [5]: 69.9%
- GI50 [6]: 26.9 µM
- TGI [6]: > 100 µM
- CC50 [6, 18]: > 100 µM
- inhibition of growth at 10 µM (A549): 82.1%
- inhibition of growth at 10 µM (A498): 94.1%
- inhibition of growth at 10 µM [7]: 65.7%
- inhibition of growth at 10 µM (PC-3): 68%
- inhibition of growth at 10 µM (CAKI-1): 94.9%
- CC50 [8]: 96.9 µM
- GI50 [8]: 23.7 µM
- TGI [8]: 98.7 µM
- inhibition of growth at 10 µM (IGROV-1): 75.6%
- inhibition of growth at 10 µM (SK-MEL-5): 93.8%
- inhibition of growth at 10 µM (NCI-H322M): 52.6%
- inhibition of growth at 10 µM (MDA-MB-435): 98.5%
- inhibition of growth at 10 µM (SF-268): 80%
- GI50 [9]: 34.2 µM
- TGI [9]: > 100 µM
- CC50 [9, 18]: > 100 µM
- GI50 [10]: 28.9 µM
- TGI [10]: 88.9 µM
- CC50 [10, 18]: > 100 µM
- inhibition of growth at 10 µM [11]: 82.9%
- IC50 (Dihydrofolate reductase): 0.1 µM
- inhibition of growth at 10 µM (NCI-H23): 70.9%
- GI50 [12]: 15.7 µM
- LC50 (concentration killing 50% of cells) [12]: 99.2 µM
- TGI [12]: 80.6 µM
- inhibition of growth at 10 µM (OVCAR-8): 96.9%
- inhibition of growth at 10 µM (U-251): 81.8%
- inhibition of growth at 10 µM [13]: 79.1%
- inhibition of growth at 10 µM (DU-145): 92.7%
- inhibition of growth at 10 µM (SF-295): 97%
- inhibition of growth at 10 µM (NCI-H460): 99.4%
- inhibition of growth at 10 µM (SK-MEL-28): 77%
- inhibition of growth at 10 µM (TK-10): 87.8%
- inhibition of growth at 10 µM (MCF7): 73.7%
- inhibition of growth at 10 µM (ACHN): 90.2%
- inhibition of growth at 10 µM [14]: 88.8%
- GI50 [15]: 37.8 µM
- TGI [15]: 90.2 µM
- CC50 [15, 18]: > 100 µM
- inhibition of growth at 10 µM (KM12): 93.8%
- inhibition of growth at 10 µM [16]: 41%
- inhibition of growth at 10 µM (T47D): 88.8%
- inhibition of growth at 10 µM (786-0): 90.8%
- inhibition of growth at 10 µM (OVCAR-3): 97.1%
- inhibition of growth at 10 µM (SN12C): 94.1%
- inhibition of growth at 10 µM (SNB-75): 64.8%
- inhibition of growth at 10 µM (MDA-MB-231): 92.9%
- inhibition of growth at 10 µM (HOP-62): 67.9%
- inhibition of growth at 10 µM (UACC-62): 89.1%
- inhibition of growth at 10 µM [17]: < 30%
- inhibition of growth at 10 µM (SK-MEL-2): 94.1%
- inhibition of growth at 10 µM (SK-OV-3): 93%
- inhibition of growth at 10 µM (SNB-19): 39.6%
- inhibition of growth at 10 µM (SR): < 30%

SMILES: Clc1ccc(/C=C2\CCCC3=C(c4ccc(Cl)cc4)Nc4cc(Cl)c(Cl)cc4N=C32)cc1
- IC50 (Dihydrofolate reductase): 12 µM

SMILES: COc1ccc(/C=C2\CCCC3=C(c4ccc(OC)cc4)Nc4cc(C)c(C)cc4N=C32)cc1
- IC50 (Dihydrofolate reductase): 0.1 µM
